What is called IC50 is the midpoint of a concentration-inhibition curve. In general, Ki refers to the dissociation constant of the complex between target and ligand, obtained from inhibition or displacement. One may read the clearance as the rate of elimination divided by the concentration. A word on the bioavailability: it is dose-corrected exposure relative to a reference, in per cent. Broadly, the AUC(0-inf) is the area under the concentration-time curve extrapolated to infinity. The Cmax is the highest concentration seen after dosing. Broadly, the half-life is how long it takes for the measured level to halve.

In series [1] the target is Cytochrome P450 3A4 (Homo sapiens, UniProt P08684). Put plainly: Inhibition of CYP3A4 in human liver microsomes using testosterone as substrate preincubated for 30 mins followed by substrate/NADPH addition measured after 10 mins by LC-MS/MS analysis. Format: ADME.
Chain of Cytochrome P450 3A4 (P08684 whole entry): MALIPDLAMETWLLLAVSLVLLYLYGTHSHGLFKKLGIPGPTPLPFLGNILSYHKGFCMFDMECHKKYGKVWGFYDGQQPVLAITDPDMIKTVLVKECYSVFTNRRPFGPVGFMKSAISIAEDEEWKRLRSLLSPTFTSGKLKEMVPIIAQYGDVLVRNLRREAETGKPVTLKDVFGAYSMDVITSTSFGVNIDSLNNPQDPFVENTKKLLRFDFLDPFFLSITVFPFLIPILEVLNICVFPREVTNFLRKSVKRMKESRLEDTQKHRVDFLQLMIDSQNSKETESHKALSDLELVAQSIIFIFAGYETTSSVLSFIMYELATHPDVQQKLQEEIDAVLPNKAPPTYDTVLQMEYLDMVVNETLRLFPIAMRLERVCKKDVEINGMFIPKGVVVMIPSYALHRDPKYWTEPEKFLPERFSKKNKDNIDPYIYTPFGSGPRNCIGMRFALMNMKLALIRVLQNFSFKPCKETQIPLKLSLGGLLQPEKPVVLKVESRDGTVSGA
Series [2] has as its system Rattus norvegicus. Briefly: Anti-alzheimer activity in rat assessed as reduction in amyloid beta40 levels in cerebrospinal fluid at 10 mg/kg, po relative to control. The class given is functional. Also noted: scale not given: the % may be the effect or the level left.
Series [3] concerns the target Beta-secretase 1 (Homo sapiens, UniProt P56817). Put plainly: Inhibition of purified human BACE1.
A short description of series [4]: Clearance in Han Wistar rat at 2 mg/kg, iv. Format: ADME, organism-based. Conditions: in vivo. The procedure, abridged:
(§1)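 Same Wistar Han rat PK study, intravenous arm at 2 mg/kg. Clearance, Vd,ss and t1/2 were taken from the iv data.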

Series [5] can be described thus: Oral bioavailability in Han Wistar rat at 10 mg/kg. The class given is ADME, organism-based. Particulars: in vivo. The procedure, abridged: (§2)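 Wistar Han rats received a single oral dose of 10 mg/kg. AUC(0-∞), Cmax and oral bioavailability (F%) were derived from this oral arm.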
The nature of series [6]: AUC (0 to infinity) in Han Wistar rat at 10 mg/kg, po. Conditions: in vivo. Format: ADME, organism-based. The arrangement: dose 10 mg/kg, route oral, time infinity. The method, boiled down: as §2
Series [7] in a line: Cmax in Han Wistar rat at 10 mg/kg, po. Format: ADME, organism-based. Also noted: dose 10 mg/kg, route oral. Particulars: in vivo. The procedure, abridged: as §2
Series [8] is described as follows: Half life in Han Wistar rat at 2 mg/kg, iv. The class given is ADME, organism-based. Conditions: in vivo. The method, boiled down: as §1
A short description of series [9]: Volume of distribution at steady state in Han Wistar rat at 2 mg/kg, iv. Format: ADME, organism-based. Particulars: in vivo, read-out: Vdss. The procedure, abridged: as §1
Series [10] in a line: Protein binding in rat plasma. Particulars: read-out: PPB (converted). The class given is ADME, cell-free.
Series [11] relates to Rattus norvegicus. Put plainly: Anti-alzheimer activity in rat assessed as reduction in amyloid beta40 levels in cerebrospinal fluid at 30 mg/kg, po relative to control. Format: functional. The arrangement: scale not given: the % may be the effect or the level left.

Chain of Beta-secretase 1 (P56817 whole entry): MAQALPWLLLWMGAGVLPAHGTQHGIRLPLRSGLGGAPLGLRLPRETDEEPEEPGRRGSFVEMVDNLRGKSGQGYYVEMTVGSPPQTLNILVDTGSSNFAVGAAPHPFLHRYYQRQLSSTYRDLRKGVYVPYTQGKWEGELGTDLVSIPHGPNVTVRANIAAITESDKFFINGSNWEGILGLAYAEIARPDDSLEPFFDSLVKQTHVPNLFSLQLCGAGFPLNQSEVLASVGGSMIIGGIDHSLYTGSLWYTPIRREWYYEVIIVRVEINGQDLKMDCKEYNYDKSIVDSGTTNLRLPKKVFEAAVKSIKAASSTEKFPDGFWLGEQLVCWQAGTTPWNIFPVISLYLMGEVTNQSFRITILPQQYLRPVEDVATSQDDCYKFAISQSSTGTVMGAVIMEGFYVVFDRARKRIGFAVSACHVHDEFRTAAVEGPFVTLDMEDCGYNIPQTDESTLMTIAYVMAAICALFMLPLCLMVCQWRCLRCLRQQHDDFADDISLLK

Consider `CN1C(=O)[C@@H]2CN(c3ncccn3)C[C@]2(c2cc(-c3cccc(C#N)c3)cs2)N=C1N`, for which the IC50 in [1] was above 30000 nM.

Take `Cc1nc(N2C[C@H]3C(=O)N(C)C(=N)N[C@@]3(c3cc(-c4cccc(C#N)c4)cs3)C2)ncc1F`: the IC50 in series [1] came to 600 nM. Moreover, the Activity in series [2] turned out to be 38%. The Ki in [3] was determined as 0.7 nM.

Consider `CN1C(=N)N[C@@]2(c3cc(Br)cs3)CN(c3ncc(F)cn3)C[C@H]2C1=O`, for which the IC50 in series [1] was determined as 900 nM. Further, affinity in [3] was put at a Ki of 100 nM.

`CN1C(=N)N[C@@]2(c3cc(-c4cccc(C#N)c4)cs3)CN(c3ncc(F)c(N4CCCC4)n3)C[C@H]2C1=O` registered an IC50 in series [1] above 30000 nM. The Activity in [2] was determined as 2%. The same molecule had a Ki in [3] of 3 nM.

In turn, `Cc1nc(N2C[C@H]3C(=O)N(C)C(=N)N[C@@]3(c3cc(-c4cccc(C#N)c4)cs3)C2)nc(C)c1F` showed a clearance in series [4] of 5.6 mL/min/kg. This molecule had a bioavailability in series [5] of 54%. This molecule also yielded an AUC(0-inf) in series [6] of 34 µM·h. Moreover, in [2], the Activity was found to be 54%. In series [7], this molecule displayed a Cmax of 5.8 µM. The same molecule had a half-life in series [8] of 2.1 h. Also, the Vd in series [9] came out at 1 L/kg. The molecule further yielded a Ki in series [3] of 1 nM. Besides, in [10], the fraction unbound was 0.003.

The molecule `CN1C(=N)N[C@@]2(c3cc(-c4cc(F)cc(F)c4)cs3)CN(c3ncc(F)cn3)C[C@H]2C1=O` had an IC50 in series [1] of 1000 nM. Besides, the Ki in series [3] was 10 nM.

Consider `CCCOc1nc(N2C[C@H]3C(=O)N(C)C(=N)N[C@@]3(c3cc(-c4cccc(C#N)c4)cs3)C2)ncc1F`, for which the IC50 in series [1] was 1200 nM. The same molecule yielded a Ki in series [3] of 1 nM. The Activity in series [11] is recorded as 12%.

In series [1], `CN1C(=N)N[C@@]2(c3cc(-c4cccc(Cl)c4)cs3)CN(c3ncc(F)cn3)C[C@H]2C1=O` yielded an IC50 of 1200 nM. In [3], this molecule registered a Ki of 1 nM.

Turning to `CN1C(=N)N[C@@]2(c3cc(-c4ccc(F)c(C#N)c4)cs3)CN(c3ncc(F)cn3)C[C@H]2C1=O`, half-maximal inhibition in [1] (IC50) required 5700 nM. In series [3], this molecule showed a Ki of 4 nM.

In turn, `CCc1nc(N2C[C@H]3C(=O)N(C)C(=N)N[C@@]3(c3cc(-c4cccc(C#N)c4)cs3)C2)ncc1F` had an IC50 in series [1] of 900 nM. The Activity in [2] is 49%. In addition, the Ki in [3] is 1 nM.

`CCOc1nc(N2C[C@H]3C(=O)N(C)C(=N)N[C@@]3(c3cc(-c4cccc(C#N)c4)cs3)C2)ncc1F` registered an IC50 in series [1] of 700 nM. The molecule further yielded a Ki in series [3] of 1 nM. Moreover, the Activity in [11] worked out at 20%.

In the case of `CN1C(=N)N[C@@]2(c3cc(-c4cc(F)cc(C#N)c4)cs3)CN(c3ncc(F)cn3)C[C@H]2C1=O`, the IC50 in [1] turned out to be 1600 nM. In series [3], this molecule displayed a Ki of 2 nM.

In [1], `COc1cc(C#N)cc(-c2csc([C@]34CN(c5ncc(F)cn5)C[C@H]3C(=O)N(C)C(=N)N4)c2)c1` returned an IC50 of 1600 nM. Also, in [3], the Ki came out at 1 nM.

Regarding `COc1nc(N2C[C@H]3C(=O)N(C)C(=N)N[C@@]3(c3cc(-c4cccc(C#N)c4)cs3)C2)nc(C)c1F`, the IC50 in series [1] was found to be 11000 nM. The same molecule yielded a Ki in series [3] of 0.7 nM.

Take `CN1C(=N)N[C@@]2(c3cc(-c4cccc(C#N)c4)cs3)CN(c3ncc(F)c(N4CCOCC4)n3)C[C@H]2C1=O`: the IC50 in [1] is above 30000 nM. For the same molecule, in series [2], the Activity came out at 17%. The molecule also yielded a Ki in series [3] of 1 nM.

For `COc1nc(N2C[C@H]3C(=O)N(C)C(=N)N[C@@]3(c3cc(-c4cccc(C#N)c4)cs3)C2)ncc1F`, in series [11], the Activity came to 45%.

For `CN1C(=O)[C@@H]2CN(c3ccc(F)cc3)C[C@]2(c2cc(-c3cccc(C#N)c3)cs2)N=C1N`, the IC50 in [1] is above 30000 nM.

Take `CN1C(=N)N[C@@]2(c3cc(-c4ccc(Cl)c(C#N)c4)cs3)CN(c3ncc(F)cn3)C[C@H]2C1=O`: the IC50 in series [1] was determined as 5500 nM. The molecule also registered a Ki in [3] of 10 nM.

These data come from ChEMBL document CHEMBL4266039, “Overcoming Time-Dependent Inhibition (TDI) of Cytochrome P450 3A4 (CYP3A4) Resulting from Bioactivation of a Fluoropyrimidine Moiety” (J Med Chem, 2018).
